Assay results pooled from the literature.
Lines come from different studies, so protocols differ.
SLCO1B3: Solute carrier organic anion transporter family member 1B3 (SLCO1B3, Homo sapiens, UniProt Q9NPD5)

`Cc1ncsc1-c1ccc(CNC(=O)[C@@H]2C[C@@H](O)CN2C(=O)[C@@H](NC(=O)COCCOCCn2cc(COc3ccc(-c4nc5cc(-c6ccccc6)ccn5c4Nc4ccc(C(=O)O)cc4)cc3)nn2)C(C)(C)C)cc1` gave a CC50 of 74 µM (MCF7; cell growth or viability; 72 h).
`C[C@H]1[C@@H](C(=O)NCc2nc(-c3ccc(C#N)cc3)cs2)CCCN1C(=O)[C@H]1CCC(=O)O1` gave a microsomal CLint of 24 µL/min/mg (metabolic stability; male Sprague-Dawley rat, liver microsomes; 0.5 µM).
With `CC(C)C(=O)OC[C@H]1O[C@@](C#N)(c2ccc3c(N)ncnn23)[C@H](O)[C@@H]1O` the CC50 was 81.6 µM (HEp-2; cell growth or viability, CCK-8; 5 days).
`CC(C)(N)COCC(=O)N1CCC[C@H](C(=O)NCc2nc(-c3ccc(C(F)(F)F)cc3)cs2)C1` gave a microsomal CLint of 9.9 µL/min/mg (metabolic stability; male Sprague-Dawley rat, liver microsomes; 0.5 µM).
The IC50 of `O=C(O)COc1cccc(-c2nc(Nc3ccc4[nH]ncc4c3)c3ccccc3n2)c1` is reported as 1.55 µM (SLCO1B3; transporter uptake, inhibitor).
The clearance of `COc1ccc2c(c1)CN(C(=O)CCN1CCC(Cc3ccccc3)CC1)CC[S@@+]2[O-]` is reported as 203 mL/min (male human, plasma; intravenous, 0.05 mg/kg, healthy volunteers).
For `COCC(=O)N1CCC[C@H](C(=O)NCc2nc(-c3cncnc3)cs2)C1`, the microsomal CLint was less than 7 µL/min/mg (metabolic stability; human, liver microsomes; 0.5 µM).
`CCc1cc(=O)oc2cc(OC(CC)C(=O)c3ccccc3)ccc12` (centres unmarked) gave a CC50 of greater than 12.5 µM (TZM-bl; cell growth or viability, resazurin).
The CC50 of `N#C[C@@]1(c2ccc3c(N)ncnn23)O[C@H](COC(=O)c2ccccc2)[C@@H](O)[C@H]1O` is reported as 79.2 µM (HEp-2; cell growth or viability, CCK-8; 5 days).
With `NC/C(=C\F)COc1cccc(Cn2c(=S)[nH]c(=O)c3[nH]cnc32)c1` the inhibition was less than 50% (SLCO1B3; transporter uptake, inhibitor; 30 µM).
`CC[C@H](C)[C@H](N)C(=O)OC[C@H]1O[C@@](C#N)(c2ccc3c(N)ncnn23)[C@H](O)[C@@H]1O` has a CC50 of greater than 100 µM (HEp-2; cell growth or viability, CCK-8; 5 days).
For `Nc1ccn([C@@H]2O[C@H](CO)[C@@H](O)C2(F)F)c(=O)n1`, the viability was 20.7% (MCF7; cell growth or viability, MTT; 10 µg/mL, 24 h).
For `COCC(=O)N1CCC[C@H](C(=O)NCc2nc(-c3ccc(C)nc3)cs2)C1`, the microsomal CLint was 5.1 µL/min/mg (metabolic stability; human, liver microsomes; 0.5 µM).
`CC(C)[C@@H](N)C(=O)OC[C@H]1O[C@@](C#N)(c2ccc3c(N)ncnn23)[C@H](O)[C@@H]1O` has a CC50 of greater than 100 µM (HEp-2; cell growth or viability, CCK-8; 5 days).
